The nature of series [1]: Inhibition of N-terminal 6xHis-tagged Hepatitis C virus genotype 1b Con1 NS5B polymerase containing 21-amino acid deletion at C-terminus expressed in Escherichia coli using radiolabeled UTP as substrate after 2 hrs by scintillation counting analysis. Further details: species or system Hepatitis C virus (isolate Con1). A digest of the protocol:
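GT-1b Con1 NS5B polymerase (NS5B570n-Con1) activity assay run with RNA template at 3 nM and enzyme at 3 nM. IC50 reported in nM.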

The subject of series [2] is Hepatitis C virus. Put plainly: Antiviral activity against Hepatitis C virus genotype 1a H77 infected in human 2209-23 cells after 72 hrs by luciferase reporter gene assay. The format is functional, organism-based, Hepacivirus hominis. To be noted: genotype 1a H77, 2209-23, 72 h. (In general: In a reporter assay the amount or activity of a reporter protein is the signal.)

Series [3] relates to Hepatitis C virus. Briefly: Ratio of EC50 for Hepatitis C virus genotype 1b Con1 in presence of human serum to EC50 for Hepatitis C virus genotype 1b Con1. The format is functional, Hepacivirus hominis, isolate Con1.
For series [4], the system named is Hepatitis C virus. Briefly: Ratio of EC50 for Hepatitis C virus genotype 1a H77 in presence of human serum to EC50 for Hepatitis C virus genotype 1a H77. The format is functional, Hepacivirus hominis.
Series [5] relates to Hepatitis C virus. Put plainly: Antiviral activity against Hepatitis C virus genotype 1b Con1 infected in human 2209-23 cells after 72 hrs by luciferase reporter gene assay in presence of 40% human serum. The following applies: isolate Con1, 2209-23, 72 h. The format is functional, organism-based, Hepacivirus hominis.
Series [6] has as its system Hepatitis C virus. Briefly: Antiviral activity against Hepatitis C virus genotype 1a H77 infected in human 2209-23 cells after 72 hrs by luciferase reporter gene assay in presence of 40% human serum. The format is functional, organism-based, Hepacivirus hominis. The following applies: genotype 1a H77, 2209-23, 72 h.
Series [7] can be described thus: Ratio of EC50 for Hepatitis C virus genotype 1a H77 to EC50 for Hepatitis C virus genotype 1b Con1. Type of series: functional.
The subject of series [8] is Hepatocyte. Put plainly: Intrinsic clearance in rat hepatocytes assessed per 10^6 cells. Type of series: ADME, cell-based. A digest of the protocol:
(§1)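 Suspended hepatocytes (about 1.0×10^6 cells/mL) in Williams' medium E with glutamine, antibiotics, insulin, dexamethasone and 10% FCS, 37 °C, 5% CO2, shaken at 900 rpm. Compound at 0.1–10.0 μM. Stopped with methanol plus internal standard at 2–180 min. Parent remaining by LC/MS/MS peak area ratio, in duplicate.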

The subject of series [9] is Hepatocyte. Briefly: Intrinsic clearance in human hepatocytes assessed per 10^6 cells. The format is ADME, cell-based. A digest of the protocol: as §1
Series [10] relates to Hepatitis C virus. Briefly: Antiviral activity against Hepatitis C virus genotype 1b Con1 infected in human 2209-23 cells after 72 hrs by luciferase reporter gene assay. Type of series: functional, organism-based, Hepacivirus hominis. The following applies: isolate Con1, 2209-23, 72 h. A digest of the protocol: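 Stable GT-1b Con1 subgenomic replicon cell line expressing a renilla luciferase reporter, used as the readout of inhibition. EC50 from luciferase signal, n 2.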

Series [11] is described as follows: Thermodynamic solubility of the compound. Type of series: physicochemical. To be noted: read-out: Therm_solubility.

In brackets after ≈: the same amount, converted by molar mass.

By IC50 is commonly meant the concentration needed to halve the response being measured. Higher therefore signals lower potency. Broadly, the EC50 is the concentration needed to bring the measured effect to its halfway point. One may read the EC90 as the concentration needed for an effect of 90%.

Turning to `COc1c(C(C)(C)C)cc(-c2ccc[nH]c2=O)c2ncc(N3CC(CNS(C)(=O)=O)C3)cc12`, half-maximal inhibition in series [1] (IC50) was put at 3.5 nM. This compound came in with a concentration giving a half-maximal response (EC50) in series [2] of 532 nM.
For the compound `COc1c(C(C)(C)C)cc(-n2ccc(=O)[nH]c2=O)c2ncc(-c3ccc(NS(C)(=O)=O)cc3)cc12`, the “Ratio EC50” value in series [3] turned out to be 1.7; in series [4], 1.7; in series [7] it was 2.2. In addition, the EC50 in series [5] amounted to 5.6 nM; in series [6], 16 nM; in series [10], 3.2 nM; in series [2], 7.2 nM. Moreover, the EC90 turned out to be 29 nM in series [5] and 123 nM in series [6]. Moreover, the CLH in series [8] is on record as 20 uL/min/10^6 cells; in [9], 7.9 uL/min/10^6 cells.
As to `COc1c(C(C)(C)C)cc(-c2ccc(C)[nH]c2=O)c2ncc(CCCCNS(C)(=O)=O)cc12`, in [11], the solubility thermodynamic amounted to 168 µg/mL (≈ 356 µM). Further, the EC50 in [2] is above 1000 nM.
For `COc1c(C(C)(C)C)cc(-c2ccc[nH]c2=O)c2ncc(N3CC[C@H](CNS(C)(=O)=O)C3)cc12`, the solubility thermodynamic in series [11] worked out at 11 µg/mL (≈ 22.7 µM). Further, in [1], 0.2 nM corresponded to half-maximal inhibition (IC50). In [2], this compound yielded an EC50 of 7.9 nM.
With `COc1c(/C=C/c2ccc(NS(C)(=O)=O)cc2)cc(-c2cc(F)c[nH]c2=O)cc1C(C)(C)C`, the EC90 in series [5] was found to be 128 nM; in series [6], 531 nM.
With `COc1c(C(C)(C)C)cc(-c2ccc[nH]c2=O)c2ncc(-c3ccc(NS(C)(=O)=O)cc3)cc12`, the “Ratio EC50” value in series [3] is 0.8; in [4] it was 0.8; in series [7], 1.7. Further, the EC50 in [5] is 11 nM; in series [6], 4 nM; in series [10], 3.1 nM; in series [2], 5.2 nM. For the same compound, the EC90 in series [5] is 47 nM; in [6] it was 25 nM.
In the case of `COc1c(C(C)(C)C)cc(-c2ccc(C)[nH]c2=O)c2ncc(-c3ccc(NS(C)(=O)=O)cc3)cc12`, the results for the 50% effective concentration (EC50) in [10] and in series [2] were 2 nM and 4.2 nM, respectively.
Consider `CC(C)(C)c1cc(-c2cc(F)c[nH]c2=O)c2ncc(-c3ccc(NS(C)(=O)=O)cc3)cc2c1`, for which the results for the half-maximal effective concentration (EC50) in series [10] and in [2] were 16 nM and 25 nM, respectively.
The matching figures for `COc1c(C(C)(C)C)cc(N2CCCNC2=O)c2ncc(-c3ccc(NS(C)(=O)=O)cc3)cc12`: 20 nM and 64 nM.
On the same counts, the results for `COc1c(C(C)(C)C)cc(-n2ccc(=O)[nH]c2=O)c2ccc(-c3ccc(NS(C)(=O)=O)cc3)nc12` are 12 nM and 83 nM.
On to `CC(C)(C)c1nc(-n2ccc(=O)[nH]c2=O)c2ccc(-c3ccc(NS(C)(=O)=O)cc3)cc2n1`, for which, in [2], the EC50 was 17 nM.
Take `COc1c(C(C)(C)C)cc(N2CCC(=O)NC2=O)c2ncc(-c3ccc(NS(C)(=O)=O)cc3)cc12`: the “Ratio EC50” value in series [3] is listed as 1.7; in series [4], 1.7; in [7], 1.4. The concentration for a half-maximal effect (EC50) in series [5] was found to be 3.5 nM; in series [6] it was 10 nM; in series [10] it was 3.2 nM; in [2], 4.6 nM. Further, the EC90 is 20 nM in series [5] and 48 nM in [6].
Take `COc1c(C(C)(C)C)cc(-n2ccc(=O)[nH]c2=O)c2ccc(-c3ccc(NS(C)(=O)=O)cc3)cc12`: the EC50 in series [10] was 1 nM; in [2], 4 nM.
`COc1c(C(F)(F)F)cc(-n2ccc(=O)[nH]c2=O)c2ncc(-c3ccc(NS(C)(=O)=O)cc3)cc12`: the CLH is 1.8 uL/min/10^6 cells in series [8] and 1.5 uL/min/10^6 cells in series [9]. The EC50 in [10] was found to be 57 nM; in [2], 821 nM.
On the same counts, the results for `COc1c(C2(C(F)F)CC2)cc(-n2ccc(=O)[nH]c2=O)c2ncc(-c3ccc(NS(C)(=O)=O)cc3)cc12` are 1.7 uL/min/10^6 cells, 0.1 uL/min/10^6 cells, 16 nM and 95 nM.
On the same counts, the results for `COc1c(CC(F)(F)F)cc(-n2ccc(=O)[nH]c2=O)c2ncc(-c3ccc(NS(C)(=O)=O)cc3)cc12` are 3.7 uL/min/10^6 cells, 0.8 uL/min/10^6 cells, 119 nM and 839 nM.
Take `COc1c(C(C)(C)C)cc(-c2cn(C)c(=O)[nH]c2=O)c2ncc(-c3ccc(NS(C)(=O)=O)cc3)cc12`: the EC50 in series [10] was determined as 1.5 nM; in series [2] it was 3 nM.
Take `Cc1ccc(-c2cc(C(C)(C)C)cc3cc(N4CCCC(CNS(C)(=O)=O)C4)cnc23)c(=O)[nH]1` (stereo unspecified): the solubility thermodynamic in [11] is 66 µg/mL (≈ 137 µM). Further, the IC50 in series [1] came out at 625 nM. This compound also gave an EC50 in series [2] above 1000 nM.
Regarding `COc1c(C(C)(C)C)cc(-c2cc(F)c[nH]c2=O)c2ncc(-c3ccc(NS(C)(=O)=O)cc3)cc12`, the values for the concentration for a half-maximal effect (EC50) in series [10] and in [2] were 3.5 nM and 3.8 nM, respectively.
Regarding `COc1c(C(C)(C)C)cc(-c2ccc(C)[nH]c2=O)c2ncc(C#CCCNS(C)(=O)=O)cc12`, in series [11], the solubility thermodynamic is below 1 µg/mL. Also, it took 5 nM to reach half-maximal inhibition in series [1] (IC50). In series [2], this compound gave an EC50 of 341 nM.
